In brackets after ≈: the same amount, converted by molar mass.
Experiments:
[1] = Antitumor activity against human KPL4 cells xenografted in SCID beige mouse assessed as tumor growth inhibition at 12.5 mg/kg, po qd for 21 days; assay type: functional; conditions: 504 h, read-out: TGI
How it was run: (§1)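 KPL-4 breast cancer xenografts grown in scid beige mice; oral dosing once daily for 21 days in MCT vehicle (0.5% methylcellulose/0.2% Tween-80) at 0.78–25 mg/kg, 10 animals per group; tumor volumes fitted and tumor growth inhibition calculated versus vehicle-treated mice.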

[2] = Plasma protein binding in Beagle dog at 5 uM after 4 hrs by LC-MS/MS analysis; assay type: ADME, cell-free, Canis lupus familiaris; conditions: read-out: PPB (converted)
How it was run: (§2)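 Equilibrium dialysis of pooled plasma (n ≥ 3) spiked with compound at 5 µM total against PBS pH 7.4, 37 °C, 5% CO2, for 4 h; plasma and buffer concentrations measured by LC-MS/MS; percent unbound calculated as buffer/plasma ×100.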

[3] = Antiproliferative activity against human PC3 cells after 4 days by luminescence plate reader method; assay type: functional, cell-based; conditions: PC-3, 96 h
[4] = Thermodynamic solubility of compound at pH 7.4; assay type: physicochemical; conditions: buffer, read-out: Therm_solubility
[5] = Antiproliferative activity against human MCF7-neo/Her2 cells after 3 days by luminescence plate reader method; assay type: functional, cell-based; conditions: 72 h
[6] = Plasma protein binding in Sprague-Dawley rat at 5 uM after 4 hrs by LC-MS/MS analysis; assay type: ADME, cell-free; conditions: read-out: PPB (converted); how it was run: as §2
[7] = Antitumor activity against human KPL4 cells xenografted in SCID beige mouse assessed as tumor growth inhibition at 3.25 mg/kg, po qd for 21 days; assay type: functional; conditions: 504 h, read-out: TGI; how it was run: as §1
[8] = Volume of distribution at steady state in Beagle dog at 1 mg/kg, iv; assay type: ADME, organism-based, Canis lupus familiaris; conditions: in vivo, read-out: Vdss
[9] = Clearance in NCR nude mouse at 1 mg/kg, iv; assay type: ADME, organism-based; conditions: in vivo
[10] = AUC in Sprague-Dawley rat at 5 mg/kg, po; assay type: ADME, organism-based; conditions: in vivo
How it was run: (§3)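 Male Sprague-Dawley rats dosed PO at 5 mg/kg in 0.5% methylcellulose/0.2% Tween 80 (MCT); the IV reference arm was 1 mg/kg in 60% PEG400/10% ethanol.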

Canis familiaris [11] = test: Oral bioavailability in Beagle dog at 2 mg/kg; assay type: ADME, organism-based, Canis lupus familiaris; conditions: in vivo
How it was run: (§4)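 Single oral dose at 2 mg/kg in 0.5% methylcellulose with 0.2% Tween 80, given to beagle dogs or male cynomolgus monkeys; the IV reference was 1 mg/kg in 60% PEG400/10% ethanol.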

[12] = Cmax in NCR nude mouse at 25 mg/kg, po; assay type: ADME, organism-based; parameters: dose 25 mg/kg, route oral; conditions: in vivo
[13] = Antitumor activity against human MCF7-neo/Her2 cells xenografted in mouse assessed as tumor growth inhibition at 1.56 mg/kg, po qd for 21 days; assay type: functional; conditions: 504 h, read-out: TGI
How it was run: (§5)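 MCF7-neo/HER2 breast cancer xenografts grown in nude mice; daily oral dosing for 21 days in 0.5% methylcellulose/0.2% Tween-80 vehicle at 0.78–25 mg/kg, 10 animals per group; fitted tumor volumes compared against vehicle-treated mice to give tumor growth inhibition.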

[14] = Volume of distribution at steady state in Sprague-Dawley rat at 1 mg/kg, iv; assay type: ADME, organism-based; conditions: in vivo, read-out: Vdss
[15] = Cytotoxicity against human KPL4 cells after 4 days by luminescence plate reader method; assay type: functional, cell-based; conditions: KPL4, 96 h
Cytochrome P450 2C19 = Cytochrome P450 2C19 (Homo sapiens, UniProt P33261); test: Inhibition of CYP2C19 (unknown origin); assay type: ADME
[16] = Antitumor activity against human KPL4 cells xenografted in SCID beige mouse assessed as tumor growth inhibition at 6.25 mg/kg, po qd for 21 days; assay type: functional; conditions: 504 h, read-out: TGI; how it was run: as §1
[17] = Oral bioavailability in NCR nude mouse at 25 mg/kg; assay type: ADME, organism-based; conditions: in vivo
[18] = Cmax in Cynomolgus monkey at 2 mg/kg, po; assay type: ADME, organism-based, Macaca fascicularis; parameters: dose 2 mg/kg, route oral; conditions: in vivo; how it was run: as §4
[19] = Clearance in Cynomolgus monkey at 1 mg/kg, iv; assay type: ADME, organism-based, Macaca fascicularis; conditions: in vivo
Mus musculus [20] = test: Toxicity in SCID beige mouse xenografted with human KPL4 cells assessed as body weight loss upto 12.5 mg/kg, po; assay type: organism-based; conditions: in vivo
Cytochrome P450 3A4 = Cytochrome P450 3A4 (Homo sapiens, UniProt P08684); test: Inhibition of CYP3A4 (unknown origin); assay type: ADME
[21] = Antitumor activity against human KPL4 cells xenografted in SCID beige mouse assessed as tumor growth inhibition at 1.56 mg/kg, po qd for 21 days; assay type: functional; conditions: 504 h, read-out: TGI; how it was run: as §1
[22] = Antitumor activity against human MCF7-neo/Her2 cells xenografted in mouse assessed as tumor growth inhibition at 0.78 mg/kg, po qd for 21 days; assay type: functional; conditions: 504 h, read-out: TGI; how it was run: as §5
Mus musculus [23] = test: Volume of distribution at steady state in NCR nude mouse at 1 mg/kg, iv; conditions: in vivo
[24] = Clearance in Sprague-Dawley rat at 1 mg/kg, iv; assay type: ADME, organism-based; conditions: in vivo
[25] = Cmax in Beagle dog at 2 mg/kg, po; assay type: ADME, organism-based, Canis lupus familiaris; parameters: dose 2 mg/kg, route oral; conditions: in vivo; how it was run: as §4
[26] = Antitumor activity against human KPL4 cells xenografted in SCID beige mouse assessed as tumor growth inhibition at 0.78 mg/kg, po qd for 21 days; assay type: functional; conditions: 504 h, read-out: TGI; how it was run: as §1
[27] = Oral bioavailability in Cynomolgus monkey at 2 mg/kg; assay type: ADME, organism-based, Macaca fascicularis; conditions: in vivo; how it was run: as §4
[28] = Antitumor activity against human MCF7-neo/Her2 cells xenografted in mouse assessed as tumor growth inhibition at 6.25 mg/kg, po qd for 21 days; assay type: functional; conditions: 504 h, read-out: TGI; how it was run: as §5
Cytochrome P450 2D6 = Cytochrome P450 2D6 (Homo sapiens, UniProt P10635); test: Inhibition of CYP2D6 (unknown origin); assay type: ADME
[29] = AUC in NCR nude mouse at 25 mg/kg, po; assay type: ADME, organism-based; conditions: in vivo
Cytochrome P450 2C9 = Cytochrome P450 2C9 (Homo sapiens, UniProt P11712); test: Inhibition of CYP2C9 (unknown origin); assay type: ADME
[30] = Volume of distribution at steady state in Cynomolgus monkey at 1 mg/kg, iv; assay type: ADME, organism-based, Macaca fascicularis; conditions: in vivo, read-out: Vdss
[31] = AUC in Cynomolgus monkey at 2 mg/kg, po; assay type: ADME, organism-based, Macaca fascicularis; conditions: in vivo
[32] = Apparent permeability from apical to basolateral side in MDCK cells; assay type: ADME, cell-based, Canis lupus familiaris; conditions: dog
[33] = Antitumor activity against human MCF7-neo/Her2 cells xenografted in mouse assessed as tumor growth inhibition at 12.5 mg/kg, po qd for 21 days; assay type: functional; conditions: 504 h, read-out: TGI; how it was run: as §5
Canis familiaris [34] = test: AUC in Beagle dog at 2 mg/kg, po; assay type: ADME, organism-based, Canis lupus familiaris; conditions: in vivo
Mus musculus [35] = test: Decrease in phosphorylated Akt in mouse xenografted with human MCF7-neo/Her2 cells at 6.25 mg/kg administered as single dose after 1 hr by immunoassay; assay type: functional
How it was run: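 Mice bearing MCF7-neo/HER2 tumors given a single oral dose in MCT vehicle; tumors collected 1 h later. Phospho-Akt Ser473 and total Akt measured by Mesoscale Discovery immunoassay and expressed as pAkt/tAkt relative to vehicle; four animals per group; unbound plasma drug measured at the same time.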

[36] = Oral bioavailability in Sprague-Dawley rat at 5 mg/kg; assay type: ADME, organism-based; conditions: in vivo; how it was run: as §3
[37] = Antitumor activity against human MCF7-neo/Her2 cells xenografted in mouse assessed as tumor growth inhibition at 3.25 mg/kg, po qd for 21 days; assay type: functional; conditions: 504 h, read-out: TGI; how it was run: as §5
[38] = biological target: Phosphatidylinositol 4-phosphate 3-kinase C2 domain-containing subunit beta (Homo sapiens) (UniProt O00750); test: Inhibition of PI3KC2b (unknown origin) at 1 uM
How it was run: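 Kinase panel screen of 235 kinases at Invitrogen with compound at 1 µM; read-out was percent inhibition.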

Cytochrome P450 2D6, sequence (P10635 whole entry): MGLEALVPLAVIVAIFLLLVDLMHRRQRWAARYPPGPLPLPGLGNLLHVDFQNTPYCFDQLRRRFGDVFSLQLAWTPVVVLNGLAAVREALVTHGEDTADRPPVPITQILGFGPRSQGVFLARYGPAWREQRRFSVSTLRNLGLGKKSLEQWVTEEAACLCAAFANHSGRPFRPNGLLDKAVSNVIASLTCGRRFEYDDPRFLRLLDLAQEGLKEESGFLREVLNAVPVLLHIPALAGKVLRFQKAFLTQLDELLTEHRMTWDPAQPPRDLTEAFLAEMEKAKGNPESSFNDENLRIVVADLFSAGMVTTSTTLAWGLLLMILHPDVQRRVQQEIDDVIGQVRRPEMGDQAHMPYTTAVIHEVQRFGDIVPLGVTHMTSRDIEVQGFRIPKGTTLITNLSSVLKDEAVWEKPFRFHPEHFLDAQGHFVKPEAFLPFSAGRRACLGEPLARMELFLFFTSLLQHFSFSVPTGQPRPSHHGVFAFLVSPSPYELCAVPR
Cytochrome P450 2C9, sequence (P11712 whole entry): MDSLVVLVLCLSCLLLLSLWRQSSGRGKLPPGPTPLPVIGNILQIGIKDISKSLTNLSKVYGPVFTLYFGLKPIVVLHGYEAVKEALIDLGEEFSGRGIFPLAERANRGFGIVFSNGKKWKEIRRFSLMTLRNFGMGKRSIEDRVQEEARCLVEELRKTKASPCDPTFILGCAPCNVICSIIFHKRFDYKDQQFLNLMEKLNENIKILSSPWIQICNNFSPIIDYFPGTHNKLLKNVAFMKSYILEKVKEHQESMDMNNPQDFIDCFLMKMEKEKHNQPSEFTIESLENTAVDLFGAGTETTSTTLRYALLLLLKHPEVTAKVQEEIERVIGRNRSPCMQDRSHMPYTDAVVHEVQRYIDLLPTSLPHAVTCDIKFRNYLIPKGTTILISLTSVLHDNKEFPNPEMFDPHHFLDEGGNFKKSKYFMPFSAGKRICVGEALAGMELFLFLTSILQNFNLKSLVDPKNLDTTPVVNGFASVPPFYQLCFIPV
Phosphatidylinositol 4-phosphate 3-kinase C2 domain-containing subunit beta (Homo sapiens), sequence (O00750 whole entry, the tested form may be a part): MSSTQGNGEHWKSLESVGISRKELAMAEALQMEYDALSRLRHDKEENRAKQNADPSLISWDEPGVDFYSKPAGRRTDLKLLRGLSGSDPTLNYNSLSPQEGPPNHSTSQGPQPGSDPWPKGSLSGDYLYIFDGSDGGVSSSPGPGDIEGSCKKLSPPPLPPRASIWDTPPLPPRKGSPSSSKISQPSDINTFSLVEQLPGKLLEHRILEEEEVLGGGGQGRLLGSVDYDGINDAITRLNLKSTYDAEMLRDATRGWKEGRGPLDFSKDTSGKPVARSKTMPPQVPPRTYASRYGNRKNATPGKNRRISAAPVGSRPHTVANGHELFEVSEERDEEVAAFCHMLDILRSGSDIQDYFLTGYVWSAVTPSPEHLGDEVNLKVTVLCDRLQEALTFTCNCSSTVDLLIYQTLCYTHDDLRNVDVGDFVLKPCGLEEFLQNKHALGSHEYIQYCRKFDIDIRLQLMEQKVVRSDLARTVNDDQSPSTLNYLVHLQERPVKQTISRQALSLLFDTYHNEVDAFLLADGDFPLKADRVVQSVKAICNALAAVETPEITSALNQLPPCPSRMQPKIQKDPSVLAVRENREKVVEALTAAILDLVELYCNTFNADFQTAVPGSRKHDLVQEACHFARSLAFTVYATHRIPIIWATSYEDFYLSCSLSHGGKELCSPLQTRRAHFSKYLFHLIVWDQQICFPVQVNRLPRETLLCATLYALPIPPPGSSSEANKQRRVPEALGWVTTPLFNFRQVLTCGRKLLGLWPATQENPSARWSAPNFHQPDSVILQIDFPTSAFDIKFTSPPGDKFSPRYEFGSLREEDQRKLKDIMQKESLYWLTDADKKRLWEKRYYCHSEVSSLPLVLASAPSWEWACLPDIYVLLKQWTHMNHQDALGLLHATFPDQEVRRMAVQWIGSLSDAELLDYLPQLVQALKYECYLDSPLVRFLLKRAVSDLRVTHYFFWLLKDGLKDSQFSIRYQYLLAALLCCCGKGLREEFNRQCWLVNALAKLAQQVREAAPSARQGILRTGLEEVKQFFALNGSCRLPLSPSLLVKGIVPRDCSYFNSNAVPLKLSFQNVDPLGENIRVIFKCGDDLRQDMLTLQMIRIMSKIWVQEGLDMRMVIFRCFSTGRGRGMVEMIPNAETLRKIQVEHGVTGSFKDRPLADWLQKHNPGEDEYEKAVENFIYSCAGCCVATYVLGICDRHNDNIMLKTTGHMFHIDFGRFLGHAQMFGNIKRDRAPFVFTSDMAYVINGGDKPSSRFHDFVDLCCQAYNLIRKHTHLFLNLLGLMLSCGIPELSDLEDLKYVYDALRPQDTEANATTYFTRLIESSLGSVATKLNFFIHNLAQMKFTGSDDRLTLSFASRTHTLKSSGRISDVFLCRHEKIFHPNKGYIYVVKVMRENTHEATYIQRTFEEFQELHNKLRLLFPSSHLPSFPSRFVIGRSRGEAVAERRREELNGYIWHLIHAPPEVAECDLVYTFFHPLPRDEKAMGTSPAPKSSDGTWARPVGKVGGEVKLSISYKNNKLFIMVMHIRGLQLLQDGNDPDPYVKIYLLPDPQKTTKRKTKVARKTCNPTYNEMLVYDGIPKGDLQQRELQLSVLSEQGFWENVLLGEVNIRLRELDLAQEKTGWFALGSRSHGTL
Cytochrome P450 2C19, sequence (P33261 whole entry): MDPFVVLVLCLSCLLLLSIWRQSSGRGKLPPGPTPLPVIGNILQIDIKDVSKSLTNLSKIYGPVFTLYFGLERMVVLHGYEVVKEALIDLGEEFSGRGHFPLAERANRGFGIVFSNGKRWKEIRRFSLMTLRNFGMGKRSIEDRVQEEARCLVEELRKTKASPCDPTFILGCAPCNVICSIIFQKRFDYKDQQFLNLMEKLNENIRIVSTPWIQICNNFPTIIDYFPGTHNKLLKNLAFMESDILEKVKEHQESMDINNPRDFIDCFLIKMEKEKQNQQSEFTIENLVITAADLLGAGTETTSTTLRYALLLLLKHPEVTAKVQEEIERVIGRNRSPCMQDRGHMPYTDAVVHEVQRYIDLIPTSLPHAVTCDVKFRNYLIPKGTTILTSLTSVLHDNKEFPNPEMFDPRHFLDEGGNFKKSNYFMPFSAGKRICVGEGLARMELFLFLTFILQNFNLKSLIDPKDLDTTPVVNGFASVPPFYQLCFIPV
Cytochrome P450 3A4, sequence (P08684 whole entry): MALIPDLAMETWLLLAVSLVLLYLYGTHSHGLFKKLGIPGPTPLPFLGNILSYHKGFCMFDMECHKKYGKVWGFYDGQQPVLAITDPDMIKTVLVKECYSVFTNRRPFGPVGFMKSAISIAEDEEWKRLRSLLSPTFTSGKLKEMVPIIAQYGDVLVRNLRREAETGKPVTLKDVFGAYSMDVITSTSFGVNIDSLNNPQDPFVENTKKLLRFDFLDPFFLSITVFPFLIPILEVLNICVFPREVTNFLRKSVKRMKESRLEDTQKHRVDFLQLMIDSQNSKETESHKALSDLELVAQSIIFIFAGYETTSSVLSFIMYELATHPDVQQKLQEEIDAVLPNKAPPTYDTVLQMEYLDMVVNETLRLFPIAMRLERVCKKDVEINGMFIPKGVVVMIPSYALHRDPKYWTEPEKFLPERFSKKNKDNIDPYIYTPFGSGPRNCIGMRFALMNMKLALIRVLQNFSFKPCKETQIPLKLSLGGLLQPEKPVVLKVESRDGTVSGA

## CC(C)n1ncnc1-c1cn2c(n1)-c1ccc(O[C@@H](C)C(N)=O)cc1OCC2
[1]
  inhibition in vivo at 12.5 mg/kg: 121%
[2]
  fraction unbound at 4 h, 5 µM: 0.62
[3]
  EC50: 2200 nM
[4]
  solubility thermodynamic: 82 µg/mL (≈ 214 µM)
[5]
  EC50: 100 nM
[6]
  fraction unbound at 4 h, 5 µM: 0.37
[7]
  inhibition in vivo at 3.25 mg/kg: 97%
[8]
  Vd: 2.5 L/kg
[9]
  clearance: 8 mL/min/kg
[10]
  AUC: 25.4 µM·h
Canis familiaris [11]
  F: 100%
[12]
  Cmax: 31000 nM
[13]
  inhibition in vivo at 1.56 mg/kg: 79%
[14]
  Vd: 1.5 L/kg
[15]
  EC50: 60 nM
Cytochrome P450 2C19
  IC50: > 10000 nM
[16]
  inhibition in vivo at 6.25 mg/kg: 122%
[17]
  bioavailability: 55%
[18]
  Cmax: 1500 nM
[19]
  clearance: 13 mL/min/kg
Mus musculus [20]
  Activity: < 10%
Cytochrome P450 3A4
  IC50: > 10000 nM
[21]
  inhibition in vivo at 1.56 mg/kg: 97%
[22]
  inhibition in vivo at 0.78 mg/kg: 73%
Mus musculus [23]
  Vdss: 0.6 L/kg
[24]
  clearance: 10 mL/min/kg
[25]
  Cmax: 2100 nM
[26]
  inhibition in vivo at 0.78 mg/kg: 73%
[27]
  bioavailability: 72%
[28]
  inhibition in vivo at 6.25 mg/kg: 101%
Cytochrome P450 2D6
  IC50: > 10000 nM
[29]
  AUC: 74 µM·h
Cytochrome P450 2C9
  IC50: > 10000 nM
[30]
  Vd: 1.5 L/kg
[31]
  AUC: 4.8 µM·h
[32]
  Papp A→B: 13 ×10⁻⁶ cm/s
[33]
  inhibition in vivo at 12.5 mg/kg: 110%
Canis familiaris [34]
  AUC: 2.4 µM·h
Mus musculus [35]
  inhibition in vivo at 6.25 mg/kg: 78%
[36]
  bioavailability: 120%
[37]
  inhibition in vivo at 3.25 mg/kg: 83%
[38]
  inhibition: 61%

Source: ChEMBL document CHEMBL3769318, “The Rational Design of Selective Benzoxazepin Inhibitors of the α-Isoform of Phosphoinositide 3-Kinase Culminating in the Identification of (S)-2-((2-(1-Isopropyl-1H-1,2,4-triazol-5-yl)-5,6-dihydrobenzo[f]imidazo[1,2-d][1,4]oxazepin-9-yl)oxy)propanamide (GDC-0326)” (J Med Chem, 2016)
